One block for each compound: values may come before it. Calls of active or inactive are those of the source.
Tests used:
[1] = molecular target: T1, Substance-K receptor (Rattus norvegicus) (UniProt P16610); assay: Antagonist activity at NK2 receptor in rat urinary bladder assessed as effect on beta-Ala8]NKA(4-10)-induced mechanical activity; format: functional; settings: filed as antagonist
T1 sequence (whole entry): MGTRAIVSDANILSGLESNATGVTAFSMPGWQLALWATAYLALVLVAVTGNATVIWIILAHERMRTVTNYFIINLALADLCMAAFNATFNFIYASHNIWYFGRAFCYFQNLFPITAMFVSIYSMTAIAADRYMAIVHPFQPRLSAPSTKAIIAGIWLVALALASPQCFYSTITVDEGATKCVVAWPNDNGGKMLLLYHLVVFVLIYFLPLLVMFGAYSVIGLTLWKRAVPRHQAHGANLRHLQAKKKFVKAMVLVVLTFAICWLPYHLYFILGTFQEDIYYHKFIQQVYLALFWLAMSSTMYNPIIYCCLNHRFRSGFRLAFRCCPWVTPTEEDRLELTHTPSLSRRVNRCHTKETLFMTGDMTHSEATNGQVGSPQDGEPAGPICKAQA
Procedure, shortened: (§1)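 Isolated smooth muscle strips were held in oxygenated (96% O2/4% CO2) Krebs–Henseleit at NaCl 119, NaHCO3 25, KH2PO4 1.2, MgSO4 1.5, CaCl2 2.5, KCl 4.7 and glucose 11 mM. Cumulative agonist concentration–response curves were run after 15 min antagonist incubation. pKB = log(dose ratio − 1) − log[antagonist], as the mean of individual values.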

[2] = molecular target: Substance-P receptor (Cavia porcellus) (UniProt P30547); assay: Antagonist activity at NK1 receptor in guinea pig ileum assessed as effect on substance P methyl ester-induced mechanical activity; format: functional, tissue-based; procedure, shortened: as §1
Sequence of Substance-P receptor (Cavia porcellus) (P30547 whole entry): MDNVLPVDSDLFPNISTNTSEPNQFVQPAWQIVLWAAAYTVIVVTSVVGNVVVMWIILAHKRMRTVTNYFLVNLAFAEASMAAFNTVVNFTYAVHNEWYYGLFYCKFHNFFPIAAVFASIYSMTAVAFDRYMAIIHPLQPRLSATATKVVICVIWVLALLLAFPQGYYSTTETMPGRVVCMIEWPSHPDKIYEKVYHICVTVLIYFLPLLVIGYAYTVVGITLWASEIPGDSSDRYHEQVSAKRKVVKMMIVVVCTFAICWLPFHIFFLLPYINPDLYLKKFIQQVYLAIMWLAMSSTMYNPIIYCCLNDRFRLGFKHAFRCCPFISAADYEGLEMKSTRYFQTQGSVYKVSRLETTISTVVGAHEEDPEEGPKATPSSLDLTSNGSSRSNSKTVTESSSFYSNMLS

[3] = molecular target: T2, Substance-K receptor (Oryctolagus cuniculus) (UniProt P79218); assay: Antagonist activity at NK2 receptor in rabbit pulmonary artery assessed as effect on neurokinin A-induced mechanical activity; format: functional; settings: filed as antagonist; procedure, shortened: as §1
T2 sequence (whole entry): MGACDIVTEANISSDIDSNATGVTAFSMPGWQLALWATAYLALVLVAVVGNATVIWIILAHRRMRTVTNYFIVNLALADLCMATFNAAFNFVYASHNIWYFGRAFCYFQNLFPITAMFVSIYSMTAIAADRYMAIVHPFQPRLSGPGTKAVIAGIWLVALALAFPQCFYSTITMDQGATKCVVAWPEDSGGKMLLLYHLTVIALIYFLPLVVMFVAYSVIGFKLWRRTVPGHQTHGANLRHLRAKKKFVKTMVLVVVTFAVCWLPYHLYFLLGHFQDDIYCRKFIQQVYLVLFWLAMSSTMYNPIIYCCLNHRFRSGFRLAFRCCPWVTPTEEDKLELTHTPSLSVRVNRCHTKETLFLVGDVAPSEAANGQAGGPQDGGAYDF

[4] = molecular target: T3, Neuromedin-K receptor (Cavia porcellus) (UniProt P30098); assay: Antagonist activity at NK3 receptor in guinea pig ileum assessed as effect on senktide-induced mechanical activity; format: functional, tissue-based; settings: filed as antagonist
T3 sequence (whole entry): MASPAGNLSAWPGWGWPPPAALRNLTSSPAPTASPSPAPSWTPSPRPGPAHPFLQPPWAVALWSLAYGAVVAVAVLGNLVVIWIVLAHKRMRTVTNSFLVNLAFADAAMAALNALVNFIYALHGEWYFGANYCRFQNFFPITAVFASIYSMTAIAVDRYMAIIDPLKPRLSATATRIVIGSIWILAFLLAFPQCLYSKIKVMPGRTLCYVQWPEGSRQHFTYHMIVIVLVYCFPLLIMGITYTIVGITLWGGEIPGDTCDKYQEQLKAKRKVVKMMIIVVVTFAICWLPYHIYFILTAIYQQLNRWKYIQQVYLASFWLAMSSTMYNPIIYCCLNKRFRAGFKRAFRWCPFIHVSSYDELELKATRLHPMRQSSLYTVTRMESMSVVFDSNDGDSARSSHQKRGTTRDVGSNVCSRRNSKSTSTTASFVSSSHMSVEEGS

Substance-K receptor = molecular target: T4, Substance-K receptor (Homo sapiens, UniProt P21452); assay: Displacement of [125I]neurokinin A from human NK2 receptor expressed in CHOK1 cells; format: cell-based, CHO-K1
T4 sequence (P21452 whole entry): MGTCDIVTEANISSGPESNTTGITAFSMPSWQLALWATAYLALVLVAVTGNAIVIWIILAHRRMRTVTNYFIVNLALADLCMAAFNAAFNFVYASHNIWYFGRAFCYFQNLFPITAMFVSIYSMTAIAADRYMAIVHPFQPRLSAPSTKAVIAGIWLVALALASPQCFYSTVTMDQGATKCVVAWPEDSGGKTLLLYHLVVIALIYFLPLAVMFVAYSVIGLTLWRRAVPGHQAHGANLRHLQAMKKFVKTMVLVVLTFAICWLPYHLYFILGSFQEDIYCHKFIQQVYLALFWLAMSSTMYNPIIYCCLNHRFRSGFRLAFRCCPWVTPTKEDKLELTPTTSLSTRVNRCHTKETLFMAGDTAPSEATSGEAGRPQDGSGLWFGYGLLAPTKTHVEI
Procedure, shortened: (§2)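 Competition binding was run on membranes of cells stably transfected with the human receptor: U-373MG for NK-1, CHO-K1 for NK-2 and NK-3. NK-1 used [3H][Sar9]SP sulfone at 1.2 nM. Affinity is given as pKi (−log Ki).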

Cavia porcellus [5] = assay: Inhibition of [beta-Ala8]NKA(4-10)-induced bronchoconstriction in anesthetized Dunkin Hartley guinea pig at 100 nmol/kg, it relative to control; format: functional, organism-based; settings: 10 nmol/kg, in the assay text read “10 nmol/kg” for “100 nmol/kg”
Procedure, shortened: (§3)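 Male Dunkin Hartley guinea pigs (350–400 g) were anesthetized with urethane 1.5 g/kg sc, kept at 36 °C and ventilated at 60 strokes/min. After two reproducible control responses to agonist (1 nmol/kg iv, jugular vein), antagonist was given intratracheally near the bronchial bifurcation. Dosing was 5 and 30 min before challenge, with challenges repeated every 30 min up to 4 h. Bronchoconstriction = insufflation pressure rise over basal (mmHg), expressed as % inhibition of control.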

Cavia porcellus [6] = assay: Inhibition of [beta-Ala8]NKA(4-10)-induced bronchoconstriction in intratracheally dosed anesthetized Dunkin Hartley guinea pig; format: functional; settings: Trachea, inhaled or nasal; procedure, shortened: as §3
Substance-P receptor = Substance-P receptor (Homo sapiens, UniProt P25103); assay: Displacement of [3H][Sar9]SP sulfone from human NK1 receptor expressed in U373MG cells; format: cell-based, U-373MG ATCC; procedure, shortened: as §2
Sequence of Substance-P receptor (P25103 whole entry): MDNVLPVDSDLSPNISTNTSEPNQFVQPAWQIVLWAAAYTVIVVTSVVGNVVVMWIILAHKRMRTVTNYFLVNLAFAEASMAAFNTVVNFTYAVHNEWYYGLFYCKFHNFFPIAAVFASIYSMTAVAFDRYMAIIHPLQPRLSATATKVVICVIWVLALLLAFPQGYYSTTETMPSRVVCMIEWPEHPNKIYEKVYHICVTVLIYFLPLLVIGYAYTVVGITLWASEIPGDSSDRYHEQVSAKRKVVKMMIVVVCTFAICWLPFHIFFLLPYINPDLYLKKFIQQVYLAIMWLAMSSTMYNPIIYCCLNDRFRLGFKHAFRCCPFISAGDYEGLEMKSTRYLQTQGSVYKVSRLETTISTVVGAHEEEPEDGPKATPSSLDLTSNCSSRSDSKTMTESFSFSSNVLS

Neuromedin-K receptor = molecular target: T5, Neuromedin-K receptor (Homo sapiens, UniProt P29371); assay: Displacement of [125I][MePhe7]NKB from human NK3 receptor expressed in CHOK1 cells; format: cell-based, CHO-K1; procedure, shortened: as §2
T5 sequence (P29371 whole entry): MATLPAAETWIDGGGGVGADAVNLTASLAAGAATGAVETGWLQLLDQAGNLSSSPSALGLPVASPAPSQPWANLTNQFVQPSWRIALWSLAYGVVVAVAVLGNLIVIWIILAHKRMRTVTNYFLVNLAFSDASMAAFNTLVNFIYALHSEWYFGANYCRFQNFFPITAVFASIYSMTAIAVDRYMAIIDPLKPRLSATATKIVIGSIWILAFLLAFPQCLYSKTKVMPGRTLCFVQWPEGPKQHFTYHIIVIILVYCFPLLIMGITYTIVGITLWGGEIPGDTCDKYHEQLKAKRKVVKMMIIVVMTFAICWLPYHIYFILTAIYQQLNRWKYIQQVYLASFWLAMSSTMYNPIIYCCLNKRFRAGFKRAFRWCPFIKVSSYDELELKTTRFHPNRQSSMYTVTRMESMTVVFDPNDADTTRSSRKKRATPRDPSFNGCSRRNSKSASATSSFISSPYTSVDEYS

Cavia porcellus [7] = assay: Inhibition of [beta-Ala8]NKA(4-10)-induced bronchoconstriction in anesthetized Dunkin Hartley guinea pig at 10 nmol/kg, it relative to control; format: functional; procedure, shortened: as §3

SMILES: O=C1C[C@@H](N2CCOCC2)C(=O)NC[C@@H](Cc2ccccc2)NC(=O)[C@H](Cc2ccccc2)NC(=O)[C@H](Cc2c[nH]c3ccccc23)N1
pKb [1]: 9.2
pKb ([2]; filed as antagonist): 6.2
pKb [3]: 8.9
pKb [4]: 6.1

SMILES: N[C@H]1CC(=O)N[C@@H](Cc2c[nH]c3ccccc23)C(=O)N[C@@H](Cc2ccccc2)C(=O)N[C@H](Cc2ccc(Cl)c(Cl)c2)CNC1=O
pKb [1]: 8.9
Ki (Substance-K receptor): 0.2 nM (antagonist)
pKb [3]: 8.6

SMILES: N[C@@H]1CC(=O)N[C@@H](Cc2c[nH]c3ccccc23)C(=O)N[C@@H](Cc2ccccc2)C(=O)N[C@H](Cc2ccc(Cl)c(Cl)c2)CNC1=O
Ki (Substance-K receptor): 0.158 nM (antagonist)
pKb [3]: 8.1

SMILES: N[C@@H]1CC(=O)N[C@@H](Cc2c[nH]c3ccccc23)C(=O)N[C@@H](Cc2ccccc2)C(=O)N[C@H](Cc2ccccc2)CNC1=O
Ki (Substance-K receptor): 2 nM (antagonist)
pKb [3]: 7.9

SMILES: O=C1CCC(=O)N[C@@H](Cc2c[nH]c3ccccc23)C(=O)N[C@@H](Cc2ccccc2)C(=O)N[C@H](Cc2ccc(Cl)c(Cl)c2)CN1
pKb [1]: 8.1
pKb [3]: 8.1

SMILES: O=C1C[C@@H](N2CCOCC2)C(=O)NC[C@@H](Cc2ccc(Cl)c(Cl)c2)NC(=O)[C@H](Cc2ccccc2)NC(=O)[C@H](Cc2c[nH]c3ccccc23)N1
pKb [1]: 8
Ki (Substance-K receptor): 0.251 nM (antagonist)
pKb [3]: 8.4

SMILES: N[C@H]1CC(=O)NC[C@@H](Cc2ccccc2)NC(=O)[C@H](Cc2ccccc2)NC(=O)[C@H](Cc2c[nH]c3ccccc23)NC1=O
pKb [3]: 7.7

SMILES: O=C1C[C@H](NC2CCOCC2)C(=O)NC[C@@H](Cc2ccccc2)NC(=O)[C@H](Cc2ccccc2)NC(=O)[C@H](Cc2c[nH]c3ccccc23)N1
Ki (Substance-K receptor): 1 nM (antagonist)
pKb [3]: 8.6

SMILES: O=C1C[C@@H](NC2CCOCC2)C(=O)NC[C@@H](Cc2ccccc2)NC(=O)[C@H](Cc2ccccc2)NC(=O)[C@H](Cc2c[nH]c3ccccc23)N1
pKb [1]: 9.1
Ki (Substance-K receptor): 0.0631 nM (antagonist)
pKb ([2]; filed as antagonist): 6.1
pKb [3]: 9.2
pKb [4]: 6.4

SMILES: N[C@@H]1CC(=O)NC[C@@H](Cc2ccccc2)NC(=O)[C@H](Cc2ccccc2)NC(=O)[C@H](Cc2c[nH]c3ccccc23)NC1=O
Ki (Substance-K receptor): 15.8 nM (antagonist)
pKb [3]: 7.2

The next lines start with results.

pKb [1]: 9.2
pKb ([2]; filed as antagonist): 6.8
pKb [4]: 5.8
SMILES: O=C1C[C@@H](NC(=O)CN2CCC(N3CCCCC3)CC2)C(=O)NC[C@@H](Cc2ccccc2)NC(=O)[C@H](Cc2ccccc2)NC(=O)[C@H](Cc2c[nH]c3ccccc23)N1

Ki (Substance-K receptor): 1.58 nM (antagonist)
pKb [3]: 8.2
SMILES: O=C1C[C@@H](N2CCCCC2)C(=O)NC[C@@H](Cc2ccccc2)NC(=O)[C@H](Cc2ccccc2)NC(=O)[C@H](Cc2c[nH]c3ccccc23)N1

Ki (Substance-K receptor): 1.58 nM (antagonist)
pKb [3]: 7.7
SMILES: O=C1C[C@@H](N2CCNCC2)C(=O)NC[C@@H](Cc2ccccc2)NC(=O)[C@H](Cc2ccccc2)NC(=O)[C@H](Cc2c[nH]c3ccccc23)N1

pKb [1]: 8.9
pKb [3]: 8.5
SMILES: O=C1C[C@H](N2CCOCC2)C(=O)NC[C@@H](Cc2ccccc2)NC(=O)[C@H](Cc2ccccc2)NC(=O)[C@H](Cc2c[nH]c3ccccc23)N1

pKb [1]: 9.7
Ki (Substance-K receptor): 0.158 nM (antagonist)
pKb ([2]; filed as antagonist): 7.5
Ki (Substance-P receptor): 126 nM (antagonist)
Ki (Neuromedin-K receptor): 1260 nM (antagonist)
pKb [4]: 6.4
SMILES: O=C1C[C@@H](NC(=O)CN2CCC(N3CCOCC3)CC2)C(=O)NC[C@@H](Cc2ccccc2)NC(=O)[C@H](Cc2ccccc2)NC(=O)[C@H](Cc2c[nH]c3ccccc23)N1
Activity (Cavia porcellus [5]): Active
ED50 (Cavia porcellus [6]): 0.00015 µmol/kg
inhibition in vivo at 0.01 µmol/kg (Cavia porcellus [7]): 80%

pKb [1]: 9.5
Ki (Substance-K receptor): 0.1 nM (antagonist)
pKb [2]: < 5.5
Ki (Substance-P receptor): 200 nM (antagonist)
Ki (Neuromedin-K receptor): 7940 nM (antagonist)
pKb [4]: 5.9
SMILES: NS(=O)(=O)N1CCN(CC(=O)N[C@@H]2CC(=O)N[C@@H](Cc3c[nH]c4ccccc34)C(=O)N[C@@H](Cc3ccccc3)C(=O)N[C@H](Cc3ccccc3)CNC2=O)CC1
Activity (Cavia porcellus [5]): Active
ED50 (Cavia porcellus [6]): 0.00027 µmol/kg
